This is a sample that favours compounds with a hit; in the whole collection about 1.8% have one here.
Rev-erbA mod = Rev-erb alpha (human) modulation; AID 1259318; Rev-erbα–FITC-DNA binding, fluorescence polarization, 90 min; activity, % at 10 µM; P20393; actives 0.79% (n = 370,000);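 active means activity above about 14%, limit read from the data; passing the limit was not always enough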;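 further: 0% = DMSO wells with 35 nM protein and 100% = DMSO wells with 750 nM protein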
PG9 Ab binder = binds the HIV-1 gp120 antibody PG9 | actives 0.43% (n = 360,000) | TR-FRET gp120-PG9 antibody binding | AID 624416 | inhibition, % at 6.7 µM; in the data active means inhibition above about 8.5%
NR2E3 ag-1 = human photoreceptor-specific nuclear receptor agonism; Q9Y5X4; CHO-S Gal4-NCOR/VP16-NR2E3 two-hybrid, luciferase; inhibition of corepressor binding, % at 3.98 µM; actives 0.35% (n = 360,000); AID 602229;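 active means inhibition above the mean of all tested compounds plus 3 SD, cut at about 70% in these data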;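 further: 0% = DMSO with NR2E3 transfected cells and 100% = cells lacking NR2E3 construct; higher means lower luciferase signal from less NR2E3 corepressor binding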
Target sequence (Q9Y5X4 whole entry, looked up, the tested form may be a part): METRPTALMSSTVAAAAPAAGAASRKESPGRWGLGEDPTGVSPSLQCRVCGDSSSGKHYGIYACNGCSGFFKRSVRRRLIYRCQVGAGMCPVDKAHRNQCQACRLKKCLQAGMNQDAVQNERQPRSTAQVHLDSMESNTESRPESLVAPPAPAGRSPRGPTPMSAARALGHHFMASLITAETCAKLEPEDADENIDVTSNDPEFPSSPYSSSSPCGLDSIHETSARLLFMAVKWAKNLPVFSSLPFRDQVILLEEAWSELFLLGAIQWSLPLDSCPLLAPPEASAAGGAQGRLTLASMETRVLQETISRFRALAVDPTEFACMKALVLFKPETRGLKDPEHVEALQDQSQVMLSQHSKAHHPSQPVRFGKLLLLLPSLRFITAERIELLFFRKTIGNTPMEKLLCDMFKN
GalR3 antag = blocks the human galanin receptor 3. HEK293 GalR3-CNG cAMP membrane potential fluorescence; galR3 body fused to GalR1 C-terminus. O60755. actives 0.44% (n = 360,000). inhibition, % at 3 µM;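 active means inhibition above the screen-wide average plus 3 SD, cut at about 13% in these data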;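 further: forskolin and galanin both at EC90 stimulate the cells; cAMP rise reported by CNG channel membrane potential dye signal; 0% = forskolin plus galanin with DMSO and 100% = forskolin alone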
Target sequence (O60755 1-299 limits assumed): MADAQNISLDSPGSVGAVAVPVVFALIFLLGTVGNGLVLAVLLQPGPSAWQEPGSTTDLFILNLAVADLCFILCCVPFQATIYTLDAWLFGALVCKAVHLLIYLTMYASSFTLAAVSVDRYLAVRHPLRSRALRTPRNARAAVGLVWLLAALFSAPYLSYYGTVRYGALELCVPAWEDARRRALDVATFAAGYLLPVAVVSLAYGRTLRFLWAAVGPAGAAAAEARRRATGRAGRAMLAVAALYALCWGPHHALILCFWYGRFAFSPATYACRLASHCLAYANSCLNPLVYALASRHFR
NR2E3 ag-2 = agonists of human nuclear receptor NR2E3. Q9Y5X4. actives 0.12% (n = 320,000). AID 2300. inhibition of corepressor binding, % at 4.78 µM. GST-NR2E3/biotin-RetCOR TR-FRET, 1536-well;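 active means percent inhibition above the cutoff of mean plus 3 SD of all tested compounds, set per screening campaign, cut at about 20% in these data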;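 further: 0% = DMSO wells and 100% = biotin wells as full block of FRET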
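Material: NR2E3–RetCOR corepressor complex / Incubation: Compound–protein incubation for 5 h at 4 °C / Dosing: compound at 4.8 µM, single dose / Detection: time-resolved FRET / Benchmarks: high control biotin, low control 0.6% DMSO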
Rev-erbA confirm = confirmation of modulators of human Rev-erb alpha DNA binding; shares compounds with Rev-erbA mod; Rev-erb alpha FITC-DNA binding, fluorescence polarization, 90 min; activation, % at 25 µM; actives 61% (n = 3,000); AID 1259319;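 active means activation at or above a set limit, or at least 3 SD above the negative control mean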;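 further: 0% = 35 nM protein with DMSO and 100% = 750 nM protein high control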
RORg counter = counter-screen for Rev-erb alpha modulators: RORgamma DNA binding; shares compounds with Rev-erbA mod; purified RORgamma protein-FITC-DNA binding, fluorescence polarization; IC50, µM; actives 8% (n = 910); AID 1259320;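 active means Compounds whose fitted half-maximal concentration for disrupting protein-DNA binding is below 10 micromolar; the record names Rev-erb in its text, so the target is in doubt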
* marks the source's active call; other numbers are inactive results.

What do the screens show for `COCCNC(=O)/C(C#N)=C1\N=C(NC(=O)c2cccs2)c2ccccc21`?
Rev-erbA mod: -4; PG9 Ab binder: -1; NR2E3 ag-1: -1; GalR3 antag: -2; NR2E3 ag-2: -3

How did CC1(C)Cc2ccccc2-c2nc(NN)[nH]c(=O)c21 do in these assays?
Rev-erbA mod: 3; PG9 Ab binder: -1; NR2E3 ag-1: 5; GalR3 antag: -10; NR2E3 ag-2: 1

Results for Cc1ccc(C(=O)CSc2cnc3ccccc3n2)cc1C ?
Rev-erbA mod: 30*; PG9 Ab binder: 2; NR2E3 ag-1: 6; GalR3 antag: -5; NR2E3 ag-2: 6; Rev-erbA confirm: 14

How did COc1ccc(-n2c(SCC(=O)NN=Cc3c(O)ccc4ccccc34)nnc2-c2ccc(C(C)(C)C)cc2)cc1 do in these assays?
Rev-erbA mod: 1

How did Nc1cc(=O)[nH]c(SCc2ccc(Cl)cc2)n1 do in these assays?
Rev-erbA mod: 2; PG9 Ab binder: 3; NR2E3 ag-1: -22; GalR3 antag: -1; NR2E3 ag-2: -2

What do the screens show for `CCc1cc2c(=O)c(-c3cnn(-c4ccccc4)c3)c(C)oc2cc1OCC(=O)Nc1ccc(F)c(F)c1`?
Rev-erbA mod: 31*; PG9 Ab binder: -1; NR2E3 ag-1: -34; GalR3 antag: -5; NR2E3 ag-2: -1; Rev-erbA confirm: 13

How did O=C(Nc1cccc2ccccc12)N1CCN(c2ccc(F)cc2)CC1 do in these assays?
Rev-erbA mod: 26*; PG9 Ab binder: 3; NR2E3 ag-1: 5; GalR3 antag: -2; NR2E3 ag-2: -1; Rev-erbA confirm: 3

What do the screens show for `COCC(=O)Nc1ncc(S(=O)(=O)c2ccc([N+](=O)[O-])cc2)s1`?
Rev-erbA mod: 4; PG9 Ab binder: 1; NR2E3 ag-1: -10; GalR3 antag: 4; NR2E3 ag-2: 0

Results for CCOC(Cn1c(SCc2cc(C(C)=O)ccc2OC)nc2ccccc2c1=O)OCC ?
Rev-erbA mod: 34*; PG9 Ab binder: 0; NR2E3 ag-1: -21; GalR3 antag: 5; NR2E3 ag-2: 2; Rev-erbA confirm: 34*; RORg counter: >40

How did CCN(CC)CC(=O)NCc1cc(-c2ccc(OC)cc2)no1 do in these assays?
Rev-erbA mod: 6; PG9 Ab binder: -3; NR2E3 ag-1: -19; GalR3 antag: -3; NR2E3 ag-2: 0

Results for O=C(Nc1ccnc(=O)[nH]1)c1sc2ccccc2c1Cl ?
Rev-erbA mod: 37*; PG9 Ab binder: 3; NR2E3 ag-1: -27; GalR3 antag: -8; NR2E3 ag-2: -1; Rev-erbA confirm: 23*

Results for C=CCN1C(=O)[C@@H](CC(=O)N2CCN(C(=O)OCC)CC2)[C@]2(C(=O)OC)CCCCC=C12 ?
Rev-erbA mod: 4

How did COc1ccc2c(c1)c1nc3n(c(=O)c1n2CC(=O)Nc1cc(C)[nH]n1)CCS3 do in these assays?
Rev-erbA mod: 19*; PG9 Ab binder: -1; GalR3 antag: -2; NR2E3 ag-2: -3; Rev-erbA confirm: -1

How did Cc1ccc(S(=O)(=O)N(C(=O)c2ccncc2)c2ccc3oc4c(c3c2)CCCC4)cc1[N+](=O)[O-] do in these assays?
Rev-erbA mod: 10; PG9 Ab binder: -1; NR2E3 ag-1: -22; GalR3 antag: 3; NR2E3 ag-2: 0

Results for CCOC(=O)c1sc(=NC(=O)c2cc(OC)c(OC)c(OC)c2)n(C)c1C ?
Rev-erbA mod: 30*; PG9 Ab binder: 28*; NR2E3 ag-1: 10; GalR3 antag: 1; NR2E3 ag-2: -1; Rev-erbA confirm: -4

How did COc1ccc(-c2nnn3c2nc(NCc2ccccc2)c2ccccc23)cc1 do in these assays?
Rev-erbA mod: 23*; PG9 Ab binder: -2; NR2E3 ag-1: -6; GalR3 antag: -1; NR2E3 ag-2: 2; Rev-erbA confirm: 17*

How did CCOc1cc(-c2nc(-c3ccncc3)no2)cc(OCC)c1OCC do in these assays?
Rev-erbA mod: 28*; PG9 Ab binder: 0; NR2E3 ag-1: 16; GalR3 antag: -2; NR2E3 ag-2: 5; Rev-erbA confirm: 3

What do the screens show for `CCN(CC)c1ccc2cc(C(C)=O)c(=O)oc2c1`?
Rev-erbA mod: 36*; PG9 Ab binder: -5; NR2E3 ag-1: 5; GalR3 antag: -5; NR2E3 ag-2: -3; Rev-erbA confirm: 9

Results for COC(=O)c1ccc2nc(C3CCCCC3)c(Cc3ccccc3C(F)(F)F)n2c1 ?
Rev-erbA mod: 18*; PG9 Ab binder: -3; NR2E3 ag-1: -2; GalR3 antag: -10; Rev-erbA confirm: 12*

Results for COc1cc(C=O)c(Br)cc1OCc1ccc(C)cc1 ?
Rev-erbA mod: 18*; PG9 Ab binder: 1; NR2E3 ag-1: -106; GalR3 antag: -5; NR2E3 ag-2: 13; Rev-erbA confirm: 7

How did CC(=O)CC[C@@H]1CC[C@]2(CCCN(S(C)(=O)=O)C2)O1 do in these assays?
Rev-erbA mod: 3

What do the screens show for `CCC(C)N(C(=O)c1ccc(CNC(=O)c2cccc(Br)c2)cc1)C(C)CC` (stereo unspecified)?
Rev-erbA mod: -6

What do the screens show for `Cc1ccc(NC(=O)c2sc3ncn(CC(=O)N4CCOCC4)c(=O)c3c2C)c(Br)c1`?
Rev-erbA mod: 28*; PG9 Ab binder: -1; NR2E3 ag-1: -41; GalR3 antag: -9; NR2E3 ag-2: -1; Rev-erbA confirm: 7

What do the screens show for `COc1ccc(C(=O)NC(=S)Nc2ccc3c(c2)Cc2ccccc2-3)cc1`?
Rev-erbA mod: 24*; PG9 Ab binder: 1; NR2E3 ag-1: 0; GalR3 antag: -1; NR2E3 ag-2: 0; Rev-erbA confirm: 1

How did O=C(Cc1ccccc1F)Nc1nnc(-c2cccnc2)s1 do in these assays?
Rev-erbA mod: 4

What do the screens show for `CCCn1c(-c2cccs2)nc2c1c(=O)[nH]c(=O)n2Cc1ccccc1`?
Rev-erbA mod: 23*; PG9 Ab binder: 1; NR2E3 ag-1: -15; GalR3 antag: -3; NR2E3 ag-2: -5; Rev-erbA confirm: 2

What do the screens show for `CCN(CC)c1ccc2cc(C(N)=O)c(=N)oc2c1`?
Rev-erbA mod: 55*; PG9 Ab binder: -5; NR2E3 ag-1: -58; GalR3 antag: 1; NR2E3 ag-2: -2; Rev-erbA confirm: 24*

What do the screens show for `O=C(NCCc1c[nH]c2ccccc12)OCc1cn(Cc2ccc(C(F)(F)F)cc2)nn1`?
Rev-erbA mod: 3

How did COC(=O)c1sc(NC(=O)COc2c(C)cccc2C)nc1C do in these assays?
Rev-erbA mod: 3; PG9 Ab binder: 0; NR2E3 ag-1: 2; GalR3 antag: -5; NR2E3 ag-2: 0
